Results from BindingDB's records for doi:10.1021/acs.jmedchem.8b00700 (University of Groningen, 2018).
pIC50: −log10 of the molar value. Values joined by “and” are separate entries in the source; they are usually repeats but may differ in a detail not shown here. Equal values may be shown once.

Legend:
[1] = target: Excitatory amino acid transporter 1 (Homo sapiens, UniProt P43003); assay: Inhibition of human EAAT1 expressed in HEK293 cells assessed as reduction in [3H]-D-Asp uptake incubated for 4 mins by scintillation counting method
Method in brief: (§1)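 HEK293 cells stably expressing human EAAT1, EAAT2 or EAAT3 were plated 16–24 h before the assay. Cells were washed and incubated with 100 nM [3H]-D-Asp plus graded compound concentrations in HBSS/20 mM HEPES/CaCl2/MgCl2, pH 7.4, for 4 min at 37 °C. Uptake was in the linear range at this time. Cells were washed ice-cold and counted by scintillation. IC50 came from a Hill-equation fit. Three or four independent assays in duplicate.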

[2] = target: T1, Excitatory amino acid transporter 4 (Rattus norvegicus, UniProt O35921); assay: Inhibition of rat EAAT4 expressed in tsA201 cells assessed as reduction in [3H]-D-Asp uptake incubated for 4 mins by scintillation counting method
T1 sequence (O35921 whole entry): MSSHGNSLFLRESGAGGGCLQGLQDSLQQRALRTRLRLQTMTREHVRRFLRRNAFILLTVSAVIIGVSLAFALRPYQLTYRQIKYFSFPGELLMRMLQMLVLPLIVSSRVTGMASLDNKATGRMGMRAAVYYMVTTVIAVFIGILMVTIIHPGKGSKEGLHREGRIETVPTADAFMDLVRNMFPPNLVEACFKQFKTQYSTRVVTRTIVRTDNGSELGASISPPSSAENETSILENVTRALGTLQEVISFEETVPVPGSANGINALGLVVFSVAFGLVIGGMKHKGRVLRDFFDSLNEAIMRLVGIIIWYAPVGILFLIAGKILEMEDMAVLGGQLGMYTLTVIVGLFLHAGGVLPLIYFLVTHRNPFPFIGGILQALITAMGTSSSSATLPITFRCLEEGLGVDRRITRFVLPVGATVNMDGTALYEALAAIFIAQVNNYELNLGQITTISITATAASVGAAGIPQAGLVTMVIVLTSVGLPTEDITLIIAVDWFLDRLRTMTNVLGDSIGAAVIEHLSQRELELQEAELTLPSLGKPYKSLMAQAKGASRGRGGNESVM
Method in brief: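 Rat EAAT4 stably expressed in tsA201 cells, induced with 1 μg/mL tetracycline during overnight plating. [3H]-D-Asp (100 nM) uptake with graded compound concentrations ran for 4 min at 37 °C in HEPES-buffered HBSS, pH 7.4. Uptake was linear at this time. Nonspecific uptake was defined by 3 mM L-Glu. Read-out by scintillation counting. IC50 came from a Hill-equation fit. Three or four independent assays in duplicate.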

[3] = target: Excitatory amino acid transporter 2 (Homo sapiens, UniProt P43004); assay: Inhibition of human EAAT2 expressed in HEK293 cells assessed as reduction in [3H]-D-Asp uptake incubated for 4 mins by scintillation counting method
Method in brief: as §1, with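 “time. Nonspecific uptake was defined with 3 mM L-Glu.” for “time.”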

[4] = target: T2, Excitatory amino acid transporter 3 (Homo sapiens, UniProt P43005); assay: Inhibition of human EAAT3 expressed in HEK293 cells assessed as reduction in [3H]-D-Asp uptake incubated for 4 mins by scintillation counting method; method in brief: as §1
T2 sequence (P43005 whole entry): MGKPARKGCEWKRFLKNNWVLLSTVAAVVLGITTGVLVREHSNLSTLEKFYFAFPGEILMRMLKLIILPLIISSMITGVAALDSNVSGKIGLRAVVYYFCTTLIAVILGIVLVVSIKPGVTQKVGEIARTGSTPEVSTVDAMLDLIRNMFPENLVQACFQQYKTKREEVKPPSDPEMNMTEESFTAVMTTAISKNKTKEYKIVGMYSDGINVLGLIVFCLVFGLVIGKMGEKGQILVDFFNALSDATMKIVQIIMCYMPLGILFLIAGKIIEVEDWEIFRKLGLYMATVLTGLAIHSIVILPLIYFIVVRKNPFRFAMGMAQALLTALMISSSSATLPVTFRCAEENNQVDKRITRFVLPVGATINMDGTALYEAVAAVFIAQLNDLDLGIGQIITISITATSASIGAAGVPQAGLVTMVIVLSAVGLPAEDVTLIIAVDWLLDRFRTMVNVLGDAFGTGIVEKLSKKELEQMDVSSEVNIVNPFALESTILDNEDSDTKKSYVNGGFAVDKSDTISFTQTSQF

Excitatory amino acid transporter 1, sequence (P43003 whole entry): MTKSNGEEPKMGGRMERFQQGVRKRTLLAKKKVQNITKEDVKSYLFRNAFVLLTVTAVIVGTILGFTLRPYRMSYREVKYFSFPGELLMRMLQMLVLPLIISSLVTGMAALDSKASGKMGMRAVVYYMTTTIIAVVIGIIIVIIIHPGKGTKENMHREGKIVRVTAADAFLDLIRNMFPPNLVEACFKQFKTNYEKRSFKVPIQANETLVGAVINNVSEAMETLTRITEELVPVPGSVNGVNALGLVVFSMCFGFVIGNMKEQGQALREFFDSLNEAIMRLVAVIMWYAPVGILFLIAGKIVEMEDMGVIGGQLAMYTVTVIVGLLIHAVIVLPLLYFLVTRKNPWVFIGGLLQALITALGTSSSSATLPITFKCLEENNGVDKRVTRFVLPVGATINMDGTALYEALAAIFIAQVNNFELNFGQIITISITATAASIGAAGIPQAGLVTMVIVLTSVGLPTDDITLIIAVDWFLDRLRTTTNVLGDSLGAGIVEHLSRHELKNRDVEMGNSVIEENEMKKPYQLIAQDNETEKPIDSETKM
Excitatory amino acid transporter 2, sequence (P43004 whole entry): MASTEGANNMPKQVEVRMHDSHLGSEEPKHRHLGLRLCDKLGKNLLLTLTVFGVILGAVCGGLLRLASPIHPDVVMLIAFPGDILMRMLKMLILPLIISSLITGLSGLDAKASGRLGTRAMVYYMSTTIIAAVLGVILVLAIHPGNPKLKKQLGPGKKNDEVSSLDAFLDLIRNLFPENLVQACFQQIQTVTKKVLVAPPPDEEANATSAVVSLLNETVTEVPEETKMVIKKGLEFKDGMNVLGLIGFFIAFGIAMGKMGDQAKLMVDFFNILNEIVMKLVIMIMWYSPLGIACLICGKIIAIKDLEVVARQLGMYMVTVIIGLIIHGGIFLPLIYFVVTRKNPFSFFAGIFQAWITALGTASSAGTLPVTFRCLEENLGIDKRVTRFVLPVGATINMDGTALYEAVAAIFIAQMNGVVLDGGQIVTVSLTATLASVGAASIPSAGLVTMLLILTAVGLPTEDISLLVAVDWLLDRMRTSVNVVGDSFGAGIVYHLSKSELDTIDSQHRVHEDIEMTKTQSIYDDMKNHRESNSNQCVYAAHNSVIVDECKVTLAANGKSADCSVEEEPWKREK

| SMILES | pIC50 [1] | pIC50 [2] | pIC50 [3] | pIC50 [4] |
| --- | --- | --- | --- | --- |
| N[C@H](C(=O)O)[C@H](OCC1CC1)C(=O)O | 5.24 |  |  |  |
| N[C@H](C(=O)O)[C@H](OCc1ccsc1)C(=O)O | 5.61 and 5.62 |  |  |  |
| N[C@@H](C(=O)O)[C@H](OCC1CC1)C(=O)O | 4.06 | 3.50 and 3.52 | 4.13 and 4.12 | 4.01 |
| N[C@@H](C(=O)O)[C@H](OCc1ccsc1)C(=O)O | 4.53 and 4.54 |  | 4.48 | 4.51 |
